Drawing on ChEMBL document CHEMBL1124759, “Fluoronaphthyridines and quinolones as antibacterial agents. 2. Synthesis and structure-activity relationships of new 1-tert-butyl 7-substituted derivatives” (J Med Chem, 1990), this text covers MIC, ED50 and solubility for nine compounds.

The test system of one data set is Enterococcus faecalis. Nature of the data set: In vitro minimum inhibitory concentration (MIC) against Enterococcus faecalis A 9808 at 37 degrees C for 18 h. The class given is functional. The procedure, abridged:
(§1)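 Two-fold serial broth dilution in nutrient broth. Inoculum adjusted to 10^6 cfu/mL. Compounds tested from 0.0005 to 250 µg/mL.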

The subject of data set [1] is Escherichia coli. The data set can be described thus: In vitro minimum inhibitory concentration (MIC) against Escherichia coli A 15119 at 37 degrees C for 18 h. The class given is functional. The procedure, abridged:
as §1

A further data set deals with Enterococcus faecium. The data set can be described thus: In vitro minimum inhibitory concentration (MIC) against Enterococcus faecium A 24885 at 37 degrees C for 18 h. The class given is functional. The method, boiled down: as §1
Data set [2] relates to Klebsiella pneumoniae. Nature of the data set: In vitro minimum inhibitory concentration (MIC) against Klebsiella pneumoniae A 9664 at 37 degrees C for 18 h. The data set is classed as functional. The procedure, abridged:
as §1

In another data set the test system is Morganella morganii. Nature of the data set: In vitro minimum inhibitory concentration (MIC) against Morganella morganii A 15153 at 37 degrees C for 18 h. The data set is classed as functional. The procedure, abridged:
as §1

Data set [3] relates to Pseudomonas aeruginosa. The data set can be described thus: In vitro minimum inhibitory concentration (MIC) against Pseudomonas aeruginosa A 9843 at 37 degrees Celsius for 18 h. The data set is classed as functional. The method, boiled down: as §1
In data set [4] the test system is Staphylococcus aureus. The data set can be described thus: In vitro minimum inhibitory concentration (MIC) against Staphylococcus aureus Smith A 9537 at 37 degrees C for 18 hr. The data set is classed as functional. The procedure, abridged:
as §1

The subject of the next data set is Serratia marcescens. The data set can be described thus: In vitro minimum inhibitory concentration (MIC) against Serratia marcescens A 20019 at 37 degrees C for 18 hr. The class given is functional. The method, boiled down: as §1
The subject of a further data set is Enterobacter cloacae. The data set can be described thus: In vitro minimum inhibitory concentration (MIC) against Enterobacter cloacae A 9656 at 37 degrees C for 18 h. The class given is functional.
The subject of data set [5] is Escherichia coli. Nature of the data set: Efficacy on systematic infections against Escherichia coli A 15119 after oral administration in mice. The data set is classed as functional. The following applies: read-out: PD50. The method, boiled down: (§2)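 Mice given compound orally after lethal systemic infection. Read-out is the oral dose protecting 50% of mice from death (PD50), reported in mg/kg.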

The test system of data set [6] is Klebsiella pneumoniae. The data set can be described thus: Efficacy on systematic infections against Klebsiella pneumoniae A 9664 after oral administration in mice. The data set is classed as functional. The settings on record: read-out: PD50. The method, boiled down: as §2
Data set [7] deals with Pseudomonas aeruginosa. The data set can be described thus: In vitro minimum inhibitory concentration (MIC) against Pseudomonas aeruginosa A 9843 at 37 degree C for 18 h. The data set is classed as functional. The procedure, abridged:
as §1

Data set [8] concerns Pseudomonas aeruginosa. The data set can be described thus: Efficacy on systematic infections against Pseudomonas aeruginosa A 9843 after oral administration in mice. The data set is classed as functional. The following applies: read-out: PD50. The procedure, abridged: as §2
Data set [9] deals with Staphylococcus aureus. The data set can be described thus: Efficacy on systematic infections against Staphylococcus aureus A 9537 after oral administration in mice. The class given is functional. The following applies: read-out: PD50. The method, boiled down:
as §2

For data set [10], the system named is Pseudomonas aeruginosa. The data set can be described thus: In vitro minimum inhibitory concentration (MIC) against Pseudomonas aeruginosa A 9843 at 37 degrees C for 18 h. The class given is functional. The procedure, abridged:
as §1

A short description of data set [11]: Tested for aqueous solubility. The following applies: aqueous medium.
Data set [12] deals with Escherichia coli. The data set can be described thus: In vitro minimum inhibitory concentration (MIC) against Escherichia coli A 15119 at 37 degrees Celsius for 18 h. The data set is classed as functional. The procedure, abridged: as §1

SMILES strings stand for the structures. ≈ marks a conversion by molar mass, not a printed value.

For orientation: MIC means the lowest concentration that inhibits growth of the organism. Broadly, the solubility is the concentration that dissolves in the medium under given conditions. A low value points to little dissolved substance.

Turning to `CC1(N)CCN(c2nc3c(cc2F)c(=O)c(C(=O)O)cn3C(C)(C)C)C1` (configuration not stated), the MIC was 0.5 µg/mL (≈ 1.38 µM) against Enterococcus faecalis; 0.06 µg/mL (≈ 0.166 µM) against Escherichia coli [1]; 4 µg/mL (≈ 11 µM) against Enterococcus faecium; 0.06 µg/mL (≈ 0.166 µM) in the data set on Klebsiella pneumoniae [2]; 0.5 µg/mL (≈ 1.38 µM) with Morganella morganii; 2 µg/mL (≈ 5.52 µM) with Pseudomonas aeruginosa [3]. For the same compound, the MIC with Staphylococcus aureus [4] came to 0.015 µg/mL (≈ 0.0414 µM); against Serratia marcescens it was 0.5 µg/mL (≈ 1.38 µM); with Enterobacter cloacae, 0.13 µg/mL (≈ 0.359 µM).
Turning to `CC1(N)CCN(c2cc3c(cc2F)c(=O)c(C(=O)O)cn3C(C)(C)C)C1` (configuration not stated), the MIC against Enterococcus faecalis was 0.5 µg/mL (≈ 1.38 µM); in the data set on Escherichia coli [1], 0.5 µg/mL (≈ 1.38 µM); in the data set with Enterococcus faecium, 4 µg/mL (≈ 11.1 µM); against Klebsiella pneumoniae [2], 0.25 µg/mL (≈ 0.692 µM); against Morganella morganii it was 1 µg/mL (≈ 2.77 µM); in the data set on Pseudomonas aeruginosa [3] it was 2 µg/mL (≈ 5.53 µM). Also, the results for the MIC in the data set with Staphylococcus aureus [4], in the data set on Serratia marcescens and against Enterobacter cloacae were 0.06 µg/mL (≈ 0.166 µM), 2 µg/mL (≈ 5.53 µM) and 0.5 µg/mL (≈ 1.38 µM), respectively.
For `CS(=O)(=O)O.C[C@H]1CN(c2nc3c(cc2F)c(=O)c(C(=O)O)cn3C(C)(C)C)C[C@H]1N`, the MIC against Enterococcus faecalis worked out at 0.13 µg/mL; against Escherichia coli [1], 0.25 µg/mL; in the data set on Enterococcus faecium, 1 µg/mL; with Klebsiella pneumoniae [2], 0.03 µg/mL; against Morganella morganii, 0.5 µg/mL; in the data set on Pseudomonas aeruginosa [7], 0.5 µg/mL. The MIC against Staphylococcus aureus [4] was determined as 0.015 µg/mL; against Serratia marcescens, 0.25 µg/mL; against Enterobacter cloacae, 0.13 µg/mL. Besides, the ED50 with Escherichia coli [5] turned out to be 2.4 mg/kg; with Klebsiella pneumoniae [6], 4.1 mg/kg; with Pseudomonas aeruginosa [8], 9 mg/kg; with Staphylococcus aureus [9] it was 1.6 mg/kg.
Turning to `CN1CCN(c2cc3c(cc2F)c(=O)c(C(=O)O)cn3C(C)(C)C)CC1.Cl`, the MIC against Enterococcus faecalis worked out at 4 µg/mL; in the data set with Escherichia coli [1], 0.03 µg/mL; in the data set on Enterococcus faecium it was 16 µg/mL; against Klebsiella pneumoniae [2], 0.25 µg/mL; in the data set on Morganella morganii it was 0.25 µg/mL; in the data set with Pseudomonas aeruginosa [10] it was 0.5 µg/mL. Besides, the figures for the minimal inhibitory concentration (MIC) with Staphylococcus aureus [4], with Serratia marcescens and in the data set with Enterobacter cloacae were 0.03 µg/mL, 1 µg/mL and 0.25 µg/mL, respectively.
Regarding `CC(C)(C)n1cc(C(=O)O)c(=O)c2cc(F)c(N3CCC(N)C3)cc21.Cl` (configuration not stated), the concentration in solution in data set [11] (solubility) was 70 µg/mL. Besides, the MIC turned out to be 0.25 µg/mL against Enterococcus faecalis; 0.06 µg/mL in the data set on Escherichia coli [1]; 2 µg/mL against Enterococcus faecium; 0.25 µg/mL with Klebsiella pneumoniae [2]; 0.5 µg/mL in the data set on Morganella morganii; 1 µg/mL against Pseudomonas aeruginosa [7]. For the same compound, the figures for the MIC against Staphylococcus aureus [4], in the data set on Serratia marcescens and in the data set with Enterobacter cloacae were 0.03 µg/mL, 1 µg/mL and 0.13 µg/mL, respectively. Also, the ED50 in the data set on Escherichia coli [5] is 5.4 mg/kg; in the data set with Klebsiella pneumoniae [6] it was 23 mg/kg; in the data set on Pseudomonas aeruginosa [8] it was 19.9 mg/kg; in the data set with Staphylococcus aureus [9], 8.2 mg/kg.
With `CC(C)(C)n1cc(C(=O)O)c(=O)c2cc(F)c(N3CCC(N)C3)nc21.CS(=O)(=O)O` (configuration not stated), the MIC in the data set with Enterococcus faecalis amounted to 0.25 µg/mL; against Escherichia coli [1], 0.13 µg/mL; in the data set with Enterococcus faecium, 1 µg/mL; in the data set on Klebsiella pneumoniae [2], 0.25 µg/mL; against Morganella morganii, 1 µg/mL; against Pseudomonas aeruginosa [7], 2 µg/mL. The MIC against Staphylococcus aureus [4] is 0.015 µg/mL; against Serratia marcescens, 0.25 µg/mL; against Enterobacter cloacae, 0.13 µg/mL. Moreover, the ED50 is 1.4 mg/kg with Escherichia coli [5], 2.1 mg/kg in the data set with Klebsiella pneumoniae [6], 3.5 mg/kg in the data set on Pseudomonas aeruginosa [8] and 1.4 mg/kg in the data set with Staphylococcus aureus [9].
Turning to `CC1CN(c2cc3c(cc2F)c(=O)c(C(=O)O)cn3C(C)(C)C)CCN1` (configuration not stated), the solubility in data set [11] stood at 1560 µg/mL (≈ 4320 µM). Besides, the MIC was found to be 1 µg/mL (≈ 2.77 µM) in the data set on Enterococcus faecalis; 0.008 µg/mL (≈ 0.0221 µM) in the data set on Escherichia coli [1]; 4 µg/mL (≈ 11.1 µM) against Enterococcus faecium; 0.015 µg/mL (≈ 0.0415 µM) in the data set on Klebsiella pneumoniae [2]; 0.5 µg/mL (≈ 1.38 µM) in the data set with Morganella morganii; 1 µg/mL (≈ 2.77 µM) against Pseudomonas aeruginosa [10]. For the same compound, the MIC was found to be 0.06 µg/mL (≈ 0.166 µM) in the data set with Staphylococcus aureus [4], 0.5 µg/mL (≈ 1.38 µM) in the data set with Serratia marcescens and 0.03 µg/mL (≈ 0.083 µM) against Enterobacter cloacae. Moreover, the ED50 with Klebsiella pneumoniae [6] came out at 5.4 mg/kg; with Pseudomonas aeruginosa [8], 25 mg/kg; with Staphylococcus aureus [9], 5.4 mg/kg.
On to `CC(C)(C)n1cc(C(=O)O)c(=O)c2cc(F)c(N3C[C@@H](CN)[C@@H](F)C3)nc21`, for which the MIC came to 0.13 µg/mL (≈ 0.342 µM) against Enterococcus faecalis; 0.06 µg/mL (≈ 0.158 µM) with Escherichia coli [1]; 1 µg/mL (≈ 2.63 µM) in the data set on Enterococcus faecium; 0.25 µg/mL (≈ 0.657 µM) against Klebsiella pneumoniae [2]; 0.5 µg/mL (≈ 1.31 µM) against Morganella morganii; 0.5 µg/mL (≈ 1.31 µM) with Pseudomonas aeruginosa [7]. The results for the MIC against Staphylococcus aureus [4], with Serratia marcescens and in the data set on Enterobacter cloacae were 0.015 µg/mL (≈ 0.0394 µM), 0.5 µg/mL (≈ 1.31 µM) and 0.25 µg/mL (≈ 0.657 µM), respectively. In addition, the ED50 in the data set with Escherichia coli [5] came to 18 mg/kg; with Klebsiella pneumoniae [6], 18 mg/kg; in the data set on Pseudomonas aeruginosa [8] it was 18 mg/kg; with Staphylococcus aureus [9], 4.5 mg/kg.
Take `CN1C2CCC1CN(c1cc3c(cc1F)c(=O)c(C(=O)O)cn3C(C)(C)C)C2.Cl`: the MIC with Enterococcus faecalis was 2 µg/mL; in the data set with Escherichia coli [12], 0.5 µg/mL; in the data set on Enterococcus faecium, 8 µg/mL; in the data set on Klebsiella pneumoniae [2], 0.13 µg/mL; against Morganella morganii, 1 µg/mL; with Pseudomonas aeruginosa [7] it was 4 µg/mL. Further, the minimum inhibitory concentration (MIC) against Staphylococcus aureus [4] turned out to be 0.13 µg/mL; in the data set on Serratia marcescens, 0.5 µg/mL; in the data set with Enterobacter cloacae, 0.13 µg/mL.
